# Published values of several laboratories.
# Protocols differ between the studies behind these lines.
# Cell line: HeLa
# Read-out: cell growth or viability
Compound,method,time,IC50
COc1cc(C)cc2oc(-c3ccc(Br)cc3)cc(=O)c12,MTT,48 h,> 100 µM
COc1cccc2c1C(=O)c1c(O)c3c(c(O)c1C2=O)C[C@@](O)(C(=O)CO)C[C@@H]3O[C@H]1C[C@H](N)[C@H](O)[C@H](C)O1,MTT,48 h,0.18 µM
COc1c2c(cc3c1OCO3)[C@]13C=C[C@H](OC)C[C@H]1N(C2)C[C@H]3OC(=O)c1cccc(C)c1,WST-1,48 h,> 10 µM
COc1cccc(C(=O)c2cc3c(-c4ccccc4)c(O)ccc3o2)c1,,,27 µM
COc1cc(OC)c2c(=O)cc(-c3cccc(Br)c3)oc2c1,MTT,48 h,72 µM
CC1(C)SC2C(NC(=O)C(NC(=O)C3=C(O)C(Cc4ccccc4)NC3=O)c3ccccc3)C(=O)N2C1C(=O)O (centres unmarked),ATP luminescence,48 h,122 µg/mL
COc1cccc(Oc2ccccc2NC(=O)CNC(=O)c2c(C)cc(C)cc2C)c1,,,6.5 µM
COc1nc(OCc2cccc(-c3ccccc3)c2C)ccc1CNCCNC(C)=O,MTT,,3.6 µM
COc1cc(OC)c2c(=O)cc(-c3ccccc3Br)oc2c1,MTT,48 h,> 100 µM
CC1(C)SC2C(NC(=O)C(NC(=O)C3=C(O)CN(c4ccccc4)C3=O)c3ccccc3)C(=O)N2C1C(=O)O (centres unmarked),ATP luminescence,48 h,87 µg/mL
CC(=O)O[C@H](C)C(=O)CCCCC[C@@H]1NC(=O)[C@H]2CCCN2C(=O)[C@H](Cc2ccccc2)NC(=O)C(C)(C)NC1=O,XTT,,0.119 µM
Cc1ccc(C#CC#Cc2ccc(C)cc2)cc1,MTT,24 h,70.5 µg/mL
COc1cc(C)cc2oc(-c3ccc(N(C)C)cc3)cc(=O)c12,MTT,48 h,24.2 µM
CN(C)CCCOc1cc(NC(=O)c2cccc(C(=O)Nc3cc(OCCCN(C)C)c4ccccc4n3)n2)nc2ccccc12,ATP luminescence,72 h,3 µM
COc1cccc(-c2cccc(NC(=O)CCc3cccc4c3B(O)OC4)c2)c1,ATP luminescence,72 h,1.05 µM
COc1cc(C)cc2oc(-c3ccccc3Br)cc(=O)c12,MTT,48 h,76.3 µM
CCCC#CC#CCCC,MTT,24 h,105 µg/mL
NCCOc1cc(C(=O)Nc2cc(OCCN)c3ccccc3n2)nc(C(=O)Nc2cc(OCCN)c3ccccc3n2)c1,ATP luminescence,72 h,2.5 µM
COc1cc(OC)c2c(=O)cc(-c3ccc(N(C)C)cc3)oc2c1,MTT,48 h,55.7 µM
CCN1CCN(C(=O)N[C@@H](C(=O)N[C@@H]2C(=O)N3[C@@H]2SC(C)(C)[C@@H]3C(=O)O)c2ccccc2)C(=O)C1=O,ATP luminescence,48 h,68.2 µg/mL
COc1cc(C)cc2oc(-c3cccc(Br)c3)cc(=O)c12,MTT,48 h,32.9 µM
COC(=O)CN=c1scc(-c2ccccc2)n1-c1ccccc1OC,MTT,72 h,2.97 µM
CC(C)(C)OCC1NC(=O)C(C(=O)NC(C(=O)NC2C(=O)N3C2SC(C)(C)C3C(=O)O)c2ccccc2)=C1O (centres unmarked),ATP luminescence,48 h,106 µg/mL
CC(=O)c1ccc(-c2cccc(NC(=O)CCc3cccc4c3B(O)OC4)c2)cc1,ATP luminescence,,1.27 µM
Cc1ccc2c(Br)cc(Br)c(O)c2n1,MTT,48 h,> 150 µM
COc1ccccc1C(=O)c1cc2c(-c3ccccc3)c(OC)ccc2o1,,,> 50 µM
O=c1[nH]cc(F)c(=O)[nH]1,,72 h,0.54 µM
NCCCOc1cc(NC(=O)c2cc(OCc3c[nH]nn3)cc(C(=O)Nc3cc(OCCCN)c4ccccc4n3)n2)nc2ccccc12,ATP luminescence,72 h,> 40 µM
COc1ccc(C(=O)c2cc3c(-c4ccccc4)c(O)ccc3o2)cc1,,,0.51 µM
COC(=O)CN=c1scc(-c2ccccc2)n1-c1ccccc1[N+](=O)[O-],MTT,72 h,6.02 µM
c1ccc(-c2ccccn2)nc1,MTT,48 h,> 50 µM
CCOC(=O)C#CC#CC(=O)OCC,MTT,24 h,13.2 µg/mL
CC(=O)O[C@H]1C(=O)[C@@]2(C)[C@H]([C@H](OC(=O)c3ccccc3)[C@]3(O)C[C@H](OC(=O)[C@H](O)[C@@H](NC(=O)c4ccccc4)c4ccccc4)C(C)=C1C3(C)C)[C@]1(OC(C)=O)CO[C@@H]1C[C@@H]2O,MTT,72 h,< 2 µM
COc1cc(OC)c2c(=O)cc(-c3ccccc3)oc2c1,MTT,48 h,73.7 µM
C[C@@H](O)C(=O)CCCCCCC(=O)Nc1ccccc1,XTT,,> 50 µM
Oc1c(Br)cc(Br)c2cccnc12,MTT,48 h,83.2 µM
O=C(c1ccccc1)c1cc2c(-c3ccccc3)c(O)ccc2o1,,,35 µM
COc1cccc(C(=O)O[C@@H]2CN3Cc4c(cc5c(c4OC)OCO5)[C@@]24C=C[C@H](OC)C[C@@H]34)c1,WST-1,48 h,> 10 µM
NCCOc1cc(NC(=O)c2cc(OCc3ccc(F)cc3)cc(C(=O)Nc3cc(OCCN)c4ccccc4n3)n2)nc2ccccc12,ATP luminescence,72 h,9.6 µM
CC1(C)SC2C(NC(=O)C(NC(=O)C3=C(O)C(Cc4ccc([N+](=O)[O-])cc4)NC3=O)c3ccccc3)C(=O)N2C1C(=O)O (centres unmarked),ATP luminescence,48 h,133 µg/mL
COc1cc(C#CC#Cc2cc(OC)cc(OC)c2)cc(OC)c1,MTT,24 h,4.51 µg/mL
COc1cc(C(=O)Nc2cc(OCCN3CCCC3)c3ccccc3n2)nc(C(=O)Nc2cc(OCCN3CCCC3)c3ccccc3n2)c1,ATP luminescence,72 h,3.9 µM
C(C#Cc1ccccc1)#Cc1ccccc1,MTT,24 h,3.77 µg/mL
NCCCOc1cc(NC(=O)c2cccc(C(=O)Nc3cc(OCCCN)c4ccccc4n3)n2)nc2ccccc12,ATP luminescence,72 h,1.4 µM
